Columns and labels:
786-0 = assay: Growth inhibition of human 786-0 cells assessed as cell growth at 10 uM incubated for 48 hrs by sulforhodamine B assay relative to control; assay type: functional; conditions: 786-0, 48 h, read-out: Activity
Procedure, shortened: (§1)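 NCI-60 one-dose screen run by the NCI Developmental Therapeutics Program at a single 10 µM concentration; growth percent read from the one-dose mean graph.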

MDA-MB-435 = assay: Growth inhibition of human MDA-MB-435 cells assessed as cell growth at 10 uM incubated for 48 hrs by sulforhodamine B assay relative to control; assay type: functional; conditions: MDA-MB-435, 48 h, read-out: Activity; procedure, shortened: as §1
HOP-92 = assay: Growth inhibition of human HOP92 cells assessed as cell growth at 10 uM incubated for 48 hrs by sulforhodamine B assay relative to control; assay type: functional; conditions: HOP-92, 48 h, read-out: Activity; procedure, shortened: as §1
SF-295 = assay: Growth inhibition of human SF295 cells assessed as cell growth at 10 uM incubated for 48 hrs by sulforhodamine B assay relative to control; assay type: functional; conditions: SF-295, 48 h, read-out: Activity; procedure, shortened: as §1
EKVX = assay: Growth inhibition of human EKVX cells at 10 uM incubated for 48 hrs by sulforhodamine B assay relative to control; assay type: functional; conditions: read-out: GI; procedure, shortened: as §1
MDA-MB-361 = assay: Cytotoxicity against human MDA-MB-361 cells over expressing HER2 assessed as reduction in cell viability after 72 hrs by sulforhodamine B assay; assay type: functional, cell-based; conditions: MDA-MB-361, 72 h
Procedure, shortened: (§2)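 Cells seeded and grown 24 h, then exposed to 0.1% DMSO vehicle or 0.3125-20 μM compound for 72 h. Fixed with ice-cold 50% TCA (1 h, 4 °C), stained with 0.4% SRB 30 min at room temperature, dye solubilized in 10 mM tris base pH 10.5, OD read at 560 nm. Survival fraction = OD treated/OD vehicle; IC50 from triplicates of at least two independent experiments, mean ± SD.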

SNB-19 = assay: Growth inhibition of human SNB19 cells assessed as cell growth at 10 uM incubated for 48 hrs by sulforhodamine B assay relative to control; assay type: functional; conditions: SNB-19, 48 h, read-out: Activity; procedure, shortened: as §1
A498 = assay: Growth inhibition of human A498 cells assessed as cell growth at 10 uM incubated for 48 hrs by sulforhodamine B assay relative to control; assay type: functional; conditions: A498, 48 h, read-out: Activity; procedure, shortened: as §1
NCI-H322M = assay: Growth inhibition of human NCI-H322M cells at 10 uM incubated for 48 hrs by sulforhodamine B assay relative to control; assay type: functional; conditions: read-out: GI; procedure, shortened: as §1
SF-539 = assay: Growth inhibition of human SF539 cells assessed as cell growth at 10 uM incubated for 48 hrs by sulforhodamine B assay relative to control; assay type: functional; conditions: SF-539, 48 h, read-out: Activity; procedure, shortened: as §1
OVCAR-4 = assay: Growth inhibition of human OVCAR4 cells assessed as cell growth at 10 uM incubated for 48 hrs by sulforhodamine B assay relative to control; assay type: functional; conditions: OVCAR-4, 48 h, read-out: Activity; procedure, shortened: as §1
NCI/ADR-RES = assay: Growth inhibition of human NCI/ADR-RES cells assessed as cell growth at 10 uM incubated for 48 hrs by sulforhodamine B assay relative to control; assay type: functional; conditions: read-out: Activity; procedure, shortened: as §1
SK-MEL-5 = assay: Growth inhibition of human SK-MEL-5 cells assessed as cell growth at 10 uM incubated for 48 hrs by sulforhodamine B assay relative to control; assay type: functional; conditions: SK-MEL-5, 48 h, read-out: Activity; procedure, shortened: as §1
HOP-62 = assay: Growth inhibition of human HOP62 cells assessed as cell growth at 10 uM incubated for 48 hrs by sulforhodamine B assay relative to control; assay type: functional; conditions: HOP-62, 48 h, read-out: Activity; procedure, shortened: as §1
SNB-75 = assay: Growth inhibition of human SNB75 cells assessed as cell growth at 10 uM incubated for 48 hrs by sulforhodamine B assay relative to control; assay type: functional; conditions: SNB-75, 48 h, read-out: Activity
Procedure, shortened: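 NCI-60 single-dose screen at 10 µM run by the NCI Developmental Therapeutics Program; growth percent read from the one-dose mean graph, with percent inhibition approximated from those growth-percent values.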

SN12C = assay: Growth inhibition of human SN12C cells assessed as cell growth at 10 uM incubated for 48 hrs by sulforhodamine B assay relative to control; assay type: functional; conditions: read-out: Activity; procedure, shortened: as §1
DU-145 = assay: Growth inhibition of human DU145 cells assessed as cell growth at 10 uM incubated for 48 hrs by sulforhodamine B assay relative to control; assay type: functional; conditions: DU-145, 48 h, read-out: Activity; procedure, shortened: as §1
NCI-H522 = assay: Growth inhibition of human NCI-H522 cells assessed as cell growth at 10 uM incubated for 48 hrs by sulforhodamine B assay relative to control; assay type: functional; conditions: NCI-H522, 48 h, read-out: Activity; procedure, shortened: as §1
CCRF-CEM = assay: Growth inhibition of human CCRF-CEM cells assessed as cell growth at 10 uM incubated for 48 hrs by sulforhodamine B assay relative to control; assay type: functional; conditions: read-out: Activity; procedure, shortened: as §1
NCI-H460 = assay: Growth inhibition of human NCI-H460 cells assessed as cell growth at 10 uM incubated for 48 hrs by sulforhodamine B assay relative to control; assay type: functional; conditions: NCI-H460, 48 h, read-out: Activity; procedure, shortened: as §1
Malme-3M = assay: Growth inhibition of human MALME-3M cells assessed as cell growth at 10 uM incubated for 48 hrs by sulforhodamine B assay relative to control; assay type: functional; conditions: read-out: Activity; procedure, shortened: as §1
A549 = assay: Growth inhibition of human A549/ATCC cells assessed as cell growth at 10 uM incubated for 48 hrs by sulforhodamine B assay relative to control; assay type: functional; conditions: A549, 48 h, read-out: Activity; procedure, shortened: as §1
BT-549 = assay: Growth inhibition of human BT549 cells assessed as cell growth at 10 uM incubated for 48 hrs by sulforhodamine B assay relative to control; assay type: functional; conditions: BT-549, 48 h, read-out: Activity; procedure, shortened: as §1
SK-MEL-28 = assay: Growth inhibition of human SK-MEL-28 cells assessed as cell growth at 10 uM incubated for 48 hrs by sulforhodamine B assay relative to control; assay type: functional; conditions: SK-MEL-28, 48 h, read-out: Activity; procedure, shortened: as §1
KM12 = assay: Growth inhibition of human KM12 cells assessed as cell growth at 10 uM incubated for 48 hrs by sulforhodamine B assay relative to control; assay type: functional; conditions: KM12, 48 h, read-out: Activity; procedure, shortened: as §1
A-431 = assay: Cytotoxicity against human A431 cells over expressing EGFR assessed as reduction in cell viability after 72 hrs by sulforhodamine B assay; assay type: functional, cell-based; conditions: A-431, 72 h; procedure, shortened: as §2
MOLT-4 = assay: Growth inhibition of human MOLT4 cells assessed as cell growth at 10 uM incubated for 48 hrs by sulforhodamine B assay relative to control; assay type: functional; conditions: MOLT-4, 48 h, read-out: Activity; procedure, shortened: as §1
NCI-H23 = assay: Growth inhibition of human NCI-H23 cells assessed as cell growth at 10 uM incubated for 48 hrs by sulforhodamine B assay relative to control; assay type: functional; conditions: NCI-H23, 48 h, read-out: Activity; procedure, shortened: as §1
OVCAR-8 = assay: Growth inhibition of human OVCAR8 cells assessed as cell growth at 10 uM incubated for 48 hrs by sulforhodamine B assay relative to control; assay type: functional; conditions: OVCAR-8, 48 h, read-out: Activity; procedure, shortened: as §1
OVCAR-5 = assay: Growth inhibition of human OVCAR5 cells assessed as cell growth at 10 uM incubated for 48 hrs by sulforhodamine B assay relative to control; assay type: functional; conditions: OVCAR-5, 48 h, read-out: Activity; procedure, shortened: as §1

Structure (SMILES)	growth at 10 µM (786-0)	growth at 10 µM (MDA-MB-435)	growth at 10 µM (HOP-92)	growth at 10 µM (SF-295)	inhibition of growth at 10 µM (EKVX)	IC50 (MDA-MB-361)	growth at 10 µM (SNB-19)	growth at 10 µM (A498)	inhibition of growth at 10 µM (NCI-H322M)	growth at 10 µM (SF-539)	growth at 10 µM (OVCAR-4)	growth at 10 µM (NCI/ADR-RES)	growth at 10 µM (SK-MEL-5)	growth at 10 µM (HOP-62)	growth at 10 µM (SNB-75)	growth at 10 µM (SN12C)	growth at 10 µM (DU-145)	growth at 10 µM (NCI-H522)	growth at 10 µM (CCRF-CEM)	growth at 10 µM (NCI-H460)	other results
O=[N+]([O-])c1ccc(-c2cc3c(Nc4ccc(OCc5cccc(F)c5)c(Cl)c4)ncnc3s2)cc1	95.4%	91.9%	82.1%	69.7%	20%	7.5 µM	68%	84.8%	15%	99.2%	89.6%	80.5%	92.8%	94.7%	98.5%	83.4%	82.1%	68.3%	68.6%	42.2%	growth at 10 µM (Malme-3M): 94.4%; growth at 10 µM (A549): 51.4%; growth at 10 µM (BT-549): 103%; growth at 10 µM (SK-MEL-28): 110%; growth at 10 µM (KM12): 80%; IC50 (A-431): 11 µM; growth at 10 µM (MOLT-4): 65.7%; growth at 10 µM (NCI-H23): 73.1%; growth at 10 µM (OVCAR-8): 70.3%; growth at 10 µM (OVCAR-5): 101%
Nc1ccc(-c2cc3c(Nc4ccc(OCc5cccc(F)c5)c(Cl)c4)ncnc3s2)cc1	37.2%	43.8%	45.8%	47.8%	80%	5.7 µM	77.3%	39.3%	75%	57.4%	54.8%	50.4%	57.7%	62.3%	87.2%	48.4%	36.9%	13.1%	23.9%	36.5%	growth at 10 µM (Malme-3M): 42.1%; growth at 10 µM (A549): 21.2%; growth at 10 µM (BT-549): 61.2%; growth at 10 µM (SK-MEL-28): 39.2%; growth at 10 µM (KM12): 24%; IC50 (A-431): 9.76 µM; growth at 10 µM (MOLT-4): 30%; growth at 10 µM (NCI-H23): 68.6%; growth at 10 µM (OVCAR-8): 63.1%; growth at 10 µM (OVCAR-5): 77.9%

— ChEMBL document CHEMBL4270530, “Surmounting the resistance against EGFR inhibitors through the development of thieno[2,3-d]pyrimidine-based dual EGFR/HER2 inhibitors” (Eur J Med Chem, 2018)
